Active and inactive are the calls of the source. The calls are words filed in the database; no cut-off is given here.

Data set [1] addresses S-adenosylmethionine synthase isoform type-2 (Homo sapiens) (UniProt P31153). The experiment in a line: Binding affinity to GST-tagged MAT2A (unknown origin) expressed in Escherichia coli BL21 by Western blot based pull down assay. An outline of the steps: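 Recombinant MAT2A was incubated with or without the biotinylated probe, and the complex was captured on streptavidin beads. Bound protein was eluted with 2.5 mM D-(+)-biotin, run on 10% SDS-PAGE, and detected by western blot with an anti-MAT2A antibody.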
(Immunoblotting shows a protein as a band on a membrane.)

Data set [2] relates to LS174T. The data set is described as follows: Antiproliferative activity against human LS174T cells assessed as inhibition of cell proliferation at 10 uM after 4 days by Vi-Cell cell viability analyzer based method relative to control. Type of data set: functional. To be noted: 96 h. An outline of the steps:
(§1)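 Cells (colon LS174T, HT-29, Caco2; lung epithelial BEAS-2B; fibroblast HEL 299) were kept in RPMI or DMEM with 5% or 10% FBS plus 1% penicillin/streptomycin. 3 × 10^4 cells per well were exposed to DMSO or compound. After 4 days, cell number and viability were counted on a Vi-Cell analyzer. Results are given as percent inhibition of proliferation at the stated concentration.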

Data set [3] relates to LS174T. The data set is described as follows: Antiproliferative activity against human LS174T cells assessed as inhibition of cell proliferation at 1 uM after 4 days by Vi-Cell cell viability analyzer based method relative to control. Conditions: 96 h. Type of data set: functional. An outline of the steps: as §1
The subject of data set [4] is LS174T. The data set is described as follows: Antiproliferative activity against human LS174T cells assessed as inhibition of cell proliferation at 100 nM after 4 days by Vi-Cell cell viability analyzer based method relative to control. It counts as functional. To be noted: 96 h. An outline of the steps:
as §1

Data set [5] has as its system LS174T. The data set is described as follows: Antiproliferative activity against human LS174T cells assessed as inhibition of cell proliferation at 30 nM after 4 days by Vi-Cell cell viability analyzer based method relative to control. It counts as functional. To be noted: 96 h. An outline of the steps: as §1
The subject of data set [6] is HT-29. The data set is described as follows: Antiproliferative activity against human HT-29 cells assessed as inhibition of cell proliferation at 1 uM after 4 days by Vi-Cell cell viability analyzer based method relative to control. It counts as functional. To be noted: HT-29, 96 h. In short, it runs like this:
as §1

Data set [7] concerns Caco-2. The data set is described as follows: Antiproliferative activity against human Caco2 cells assessed as inhibition of cell proliferation at 1 uM after 4 days by Vi-Cell cell viability analyzer based method relative to control. Type of data set: functional. To be noted: Caco-2, 96 h. In short, it runs like this: as §1
A short description of data set [8]: Cytotoxicity against human HEL299 cells assessed as inhibition of cell proliferation at 10 uM after 4 days by Vi-Cell cell viability analyzer based method relative to control. Also noted: species or system HEL 299. An outline of the steps:
as §1

Data set [9] is described as follows: Cytotoxicity against human HEL299 cells assessed as inhibition of cell proliferation at 1 uM after 4 days by Vi-Cell cell viability analyzer based method relative to control. More on the design: species or system HEL 299. In short, it runs like this: as §1
A short description of data set [10]: Cytotoxicity against human BEAS2B cells assessed as inhibition of cell proliferation at 10 uM after 4 days by Vi-Cell cell viability analyzer based method relative to control. More on the design: species or system BEAS-2B. An outline of the steps: as §1
A short description of data set [11]: Cytotoxicity against human BEAS2B cells assessed as inhibition of cell proliferation at 1 uM after 4 days by Vi-Cell cell viability analyzer based method relative to control. Also noted: species or system BEAS-2B. An outline of the steps: as §1
In data set [12] the target is G1/S-specific cyclin-D1 (Homo sapiens) (UniProt P24385). The experiment in a line: Inhibition of cyclin D1 in human LS174T cells assessed as reduction in protein level at 300 nM by Western blot analysis. It counts as cell-based. In short, it runs like this: (§2)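 LS174T cells were treated at 300 nM. Lysates were western blotted with antibodies to cyclin D1 and p21Wif1/Cip1, using β-tubulin as the loading control.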
Sequence of G1/S-specific cyclin-D1 (Homo sapiens) (P24385 whole entry): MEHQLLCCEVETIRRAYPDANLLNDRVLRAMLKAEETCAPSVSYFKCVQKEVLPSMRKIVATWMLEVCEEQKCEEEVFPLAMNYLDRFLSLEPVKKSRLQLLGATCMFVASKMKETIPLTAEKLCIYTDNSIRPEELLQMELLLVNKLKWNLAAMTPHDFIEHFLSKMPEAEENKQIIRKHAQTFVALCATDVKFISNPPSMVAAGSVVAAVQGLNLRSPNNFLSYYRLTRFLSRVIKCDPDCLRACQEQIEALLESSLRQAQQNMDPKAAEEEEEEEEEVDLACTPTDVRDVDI

Data set [13] shares this target. The data set is described as follows: Inhibition of cyclin D1 in human LS174T cells assessed as induction of p21 waf1/cip1 expression at 300 nM by Western blot analysis. It counts as cell-based. In short, it runs like this:
as §2

Data set [14] deals with LS174T. The experiment in a line: Antiproliferative activity against human LS174T cells assessed as inhibition of cell proliferation after 4 days by Vi-Cell cell viability analyzer based method. Type of data set: functional. To be noted: 96 h. An outline of the steps:
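LS174T cells in RPMI or DMEM with 5% or 10% FBS plus 1% penicillin/streptomycin were seeded at 3 × 10^4 cells per well. They were treated with DMSO or a range of compound concentrations, and cell number and viability were counted on a Vi-Cell analyzer after 4 days. IC50 was fitted from the dose-response curve.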

In data set [15] the test system is HT-29. The experiment in a line: cells. Conditions: Homo sapiens, HT-29, 96 h, read-out: INH.
Data set [16] concerns Caco-2. The experiment in a line: cells. Conditions: Homo sapiens, Caco-2, 96 h, read-out: INH.

Sequence of S-adenosylmethionine synthase isoform type-2 (Homo sapiens) (P31153 whole entry, looked up, canonical isoform): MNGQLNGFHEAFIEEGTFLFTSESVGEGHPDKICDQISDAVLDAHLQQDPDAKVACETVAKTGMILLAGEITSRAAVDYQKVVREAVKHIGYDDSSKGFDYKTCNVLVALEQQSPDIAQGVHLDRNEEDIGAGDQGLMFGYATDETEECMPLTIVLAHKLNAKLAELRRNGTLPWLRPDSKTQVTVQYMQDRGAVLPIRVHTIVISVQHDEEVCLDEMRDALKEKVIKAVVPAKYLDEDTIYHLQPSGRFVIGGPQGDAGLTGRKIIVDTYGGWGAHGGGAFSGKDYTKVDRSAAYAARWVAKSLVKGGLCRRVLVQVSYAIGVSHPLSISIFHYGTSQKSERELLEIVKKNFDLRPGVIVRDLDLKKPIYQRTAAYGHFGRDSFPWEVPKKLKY

Consider `CN(CC(=O)NCCOCCOCCNC(=O)CCCC[C@@H]1SC[C@@H]2NC(=O)N[C@@H]21)c1ccc(C#Cc2c(F)cccc2F)c2ccccc12`, for which the result in data set [1] was Active.

On to `CN(C)c1ncc(C#Cc2c(F)cccc2F)c2ccccc12`, for which the inhibition at 10 µM in the data set on LS174T [2] was 97.6%. Also, the inhibition at 1 µM with LS174T [3] was 99.5%; with HT-29 [6], 35.9%; with Caco-2 [7], 54.5%. Further, the inhibition at 0.1 µM in the data set with LS174T [4] was determined as 81.7%. For the same compound, in the data set with LS174T [5], the inhibition at 0.03 µM turned out to be 86%. Moreover, the inhibition at 96 h, 10 µM in [8] was determined as 11.7%; in data set [10], 16.2%. Also, the inhibition at 96 h, 1 µM in [9] turned out to be 13.9%; in [11], 1.5%. The inhibition result in data set [12] and in [13] was “Active” throughout. Also, the IC50 – broadly, the concentration that inhibits the measured activity by half – in the data set with LS174T [14] stood at 11.8 nM.

Consider `O=c1[nH]cc(F)c(=O)[nH]1` [FLUOROURACIL], for which the results for the inhibition at 10 µM in the data set on LS174T [2], with HT-29 [15] and in the data set on Caco-2 [16] were 82.3%, 82.9% and 60.2%, respectively. The inhibition at 1 µM in the data set with LS174T [3] was 6.5%; in the data set with HT-29 [6], 11.6%; with Caco-2 [7], 37.7%. In addition, the inhibition at 96 h, 10 µM in data set [8] was determined as 64.6%; in data set [10], 57.5%. The inhibition at 96 h, 1 µM came to 12.1% in [9] and 4.5% in data set [11].

The record behind these values is ChEMBL document CHEMBL4261567, “Phenylethynyl-substituted Heterocycles Inhibit Cyclin D1 and Induce the Expression of Cyclin-dependent Kinase Inhibitor p21Wif1/Cip1 in Colorectal Cancer Cells” (Medchemcomm, 2018).
